Assay results of several laboratories.
Each line is one published result; the experiments were not run side by side.

Compound | host | sample | route | dose | notes | Tmax [h]
CC(C)(Sc1ccncc1-c1ccc(C#N)c2ccccc12)C(=O)O | male human | plasma | oral | 10 mg | multiple doses, once daily | 1
C[C@@H](Nc1cc(F)cc(F)c1)c1cc(C(=O)N(C)C)cc2c(=O)cc(N3CCOCC3)oc12 | human | plasma | oral | 60 mg | single dose, patients | 1.27
Cn1cc(-c2ccc(S(=O)(=O)[C@@H]3C[C@@H](C(=O)NC4(C#N)CC4)N(C(=O)C4(C(F)(F)F)CC4)C3)c(C(F)(F)F)c2)cn1 | human | plasma | oral | 1 mg | single dose, fasted, healthy volunteers | 4
COc1ccc([C@@H]2CN(C(=O)[C@@H](O)CO)C[C@@]2(C)[C@@H](C)O)cc1OC1CN(c2ccc(C)cn2)C1 | human | plasma | oral | 0.5 mg | single dose, healthy volunteers | 1.5
CC(C)(O)c1ccccc1-c1ccc2[nH]c(/C=C/c3ccc(C(F)(F)F)cc3)nc2c1 | male human | plasma | oral | 2 mg | single dose, fasted | 3.94
NS(=O)(=O)NCCNc1nonc1C(=NO)Nc1ccc(F)c(Br)c1 | human | plasma | oral | 50 mg | multiple doses, once daily, steady state, patients | 2
CC(C)n1cc(C#N)c2cc(-n3cc(C(=O)O)cn3)ccc21 | human | plasma | oral | 100 mg | multiple doses, once daily, steady state | 2.5
c1cnc2ccc(Nc3nc(NC4CC4)c4nc[nH]c4n3)cc2c1 | human | plasma | oral | 200 mg/m² | patients | 5.7
Cc1nc(NC(=O)N2CCC[C@H]2C(N)=O)sc1-c1ccnc(C(C)(C)C(F)(F)F)c1 | human | plasma | oral | 400 mg | patients | 2
CS(=O)(=O)CCC#N | human | plasma | oral | 100 mg | single dose, fasted | 2
CO[C@@H]1[C@H](OC(=O)N2CC(CCN3CCOCC3)C2)CC[C@]2(CO2)[C@H]1[C@@]1(C)O[C@@H]1CC=C(C)C | human | plasma | subcutaneous | 3.6 mg | single dose, healthy volunteers | 0.25
CCc1nc(C(N)=O)c(Nc2ccc(N3CCC(N4CCN(C)CC4)CC3)c(OC)c2)nc1NC1CCOCC1 | human | plasma | oral | 80 mg | multiple doses, patients | 4.03
CCO[C@H]1CCN(Cc2c(OC)cc(C)c3[nH]ccc23)[C@H](c2ccc(C(=O)O)cc2)C1 | human | plasma | oral | 25 mg | multiple doses, twice daily, patients | 2
COc1cc(N2CCC(N3CCN(C)CC3)CC2)ccc1Nc1ncnc(Nc2ccccc2S(=O)(=O)C(C)C)n1 | human | plasma | oral | 50 mg | multiple doses, patients | 2.99
C#C[C@]1(COP(=O)(O)OP(=O)(O)OP(=O)(O)O)O[C@@H](n2cnc3c(N)nc(F)nc32)C[C@@H]1O | human | plasma | oral | 5 mg | single dose | 9
CCc1nc2c(C)cc(N3CCN(CC(=O)N4CC(O)C4)CC3)cn2c1N(C)c1nc(-c2ccc(F)cc2)c(C#N)s1 | human | plasma | oral | 1000 mg | fed, healthy volunteers | 2
C=CC(=O)N(C)CCOc1c(N)ncnc1-c1cc(F)cc(NC(=O)c2ccc(C3CC3)cc2F)c1C | human | blood | oral | 5 mg | single dose, healthy volunteers | 0.52
C[C@@]1(c2cc(NC(=O)c3ccc(C#N)cn3)ccc2F)C=CSC(N)=N1 | human | plasma | oral | 1 mg | single dose | 0.89
